Shown are actives, neighbours in structure and some others; about 2.2% of the full set was active somewhere.
BaF3 parental: parental Ba/F3 viability inhibition as JAK2V617F counter-screen; inhibition, % at 5.6 µM; CellTiter-Glo ATP luminescence; AID 1486; 220,000 tested, 1.1% active;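 active = inhibition above a per-campaign cutoff, the mean inhibition of all tested compounds plus 3 SD, cut at about 27% in these data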;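 note: 0% = DMSO wells and 100% = JAK Inhibitor I control wells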
Ba/F3 V617F tox: reduce viability of Ba/F3 cells dependent on JAK2V617F; Ba/F3 EpoR-JAK2V617F viability, ATP luminescence; inhibition, % at 5.6 µM; 220,000 tested, 1.1% active;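 active = inhibition above the campaign mean plus 3 SD over all tested compounds, cut at about 24% in these data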;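 note: cytokine-independent growth of Ba/F3 cells driven by EpoR plus mutant JAK2; 0% = DMSO-treated cells and 100% = JAK inhibitor I control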
APP 5UTR inh: APP translation inhibition | inhibition, % at 2 µM | AID 1285 | SH-SY5Y APP 5'UTR-luciferase reporter, luminescence | 190,000 tested, 0.82% active;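 active = inhibition above a set limit, derived from the sample mean plus 3 SD, cut at about 45% in these data; inconclusive = one replicate passes the limit while the other fails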
IEC-6 cytotox: IEC-6 cytotoxicity, counter-screen for KLF5 inhibitors; 290,000 tested, 0.78% active; inhibition, % at 5 µM; AID 1825; luminescence viability; in the data active = inhibition above about 22%;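 note: 0% = plate median of test compound wells and 100% = cytotoxic reference compound wells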
MT stabilizer: stabilizes microtubules in HeLa cells; HeLa tubulin immunostaining HCS, 24 h; share of cells brighter than vehicle mean+2SD; 200,000 tested, 0.83% active; % tubulin-high responders, % at 10 µM; AID 2205;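 active = plate Z-score above 3 for both tubulin-high and condensed-nucleus cell shares, with cell loss under 80%, at 10 µM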;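 note: anti alpha tubulin signal scored within the nucleus-defined area of each cell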
bCat nuc transl: alters nuclear translocation of beta-catenin in HeLa cells. immunofluorescence imaging. 190,000 tested, 0.3% active. nuclear translocation activity, % at 5 µM;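 active = nuclear translocation activity above 50% at 5 µM, with a well cell count of 50 or more; inconclusive = wells under 50 cells across six images, flagged as toxic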;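 note: per-cell ratio of nuclear to cytoplasmic median beta-catenin stain intensity; plate controls were DMSO negative control for no effect and GSK-3 inhibitor IX positive control for full effect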
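System: Human HeLa cells, endogenous beta-catenin | Compound dosing: 5 µM primary, 0.02–20 µM confirmation | Timing: 24 h compound exposure at 37°C, 5% CO2 | Measured by: Fluorescence imaging of beta-catenin antibody stain plus DAPI | Read-out basis: % activation of per-cell nuclear versus cytoplasmic median beta-catenin signal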
* = called active by the depositor.

Results for c1cncc(CSc2nnc3ccc(-c4cccs4)nn23)c1 ?
BaF3 parental: 4; Ba/F3 V617F tox: 1; APP 5UTR inh: 6; IEC-6 cytotox: -2; MT stabilizer: 3; bCat nuc transl: 0

What do the screens show for `COc1ccc2[nH]c3c(N4CCN(Cc5ccc6c(c5)OCO6)CC4)ncnc3c2c1`?
BaF3 parental: 10; Ba/F3 V617F tox: 4; APP 5UTR inh: -2; IEC-6 cytotox: 5; MT stabilizer: 21*; bCat nuc transl: 4

Results for Cc1ccccc1COC(=O)CCC1=NS(=O)(=O)c2ccccc2N1 ?
IEC-6 cytotox: -8

Results for CC1CCCC(NC(=O)CN2C(=O)c3cccnc3Oc3ccc(Cl)cc32)C1C (centres undefined) ?
IEC-6 cytotox: 1

Results for COc1ccccc1CNC(=O)CCC1N=C2c3ccccc3N=C(SCC(=O)NCC3CCCO3)N2C1=O (centres undefined) ?
IEC-6 cytotox: 0

How did CC(=O)N1c2ccccc2N(Cc2ccc(C)cc2C)C(=O)C1(C)C do in these assays?
APP 5UTR inh: 23; MT stabilizer: 19*

How did CC(=O)C1=NN(c2ccccc2)C(c2cccs2)N1c1ccccc1 (centres undefined) do in these assays?
BaF3 parental: 43*; Ba/F3 V617F tox: 22; APP 5UTR inh: 10; IEC-6 cytotox: -3; MT stabilizer: 2

How did O=[N+]([O-])c1c(Nc2ccccn2)cc(Cl)c2nonc12 do in these assays?
BaF3 parental: -1; Ba/F3 V617F tox: 0; IEC-6 cytotox: 63*; bCat nuc transl: 0

What do the screens show for `Cc1ccc(C(C)C)c(OCC(=O)N/N=C2\CC(=O)CC(C)(C)C2)c1`?
IEC-6 cytotox: 5

What do the screens show for `C=CCn1c(C)cc(C(=O)CSc2nnc(NCc3ccccc3)s2)c1C`?
BaF3 parental: 1; Ba/F3 V617F tox: -3; APP 5UTR inh: -16; IEC-6 cytotox: 6; MT stabilizer: 40*; bCat nuc transl: -4

How did CN1C(=CC=C2C=C(I)C(=O)C(I)=C2)C(C)(C)c2ccccc21 do in these assays?
BaF3 parental: 33*; Ba/F3 V617F tox: -1; IEC-6 cytotox: -7; bCat nuc transl: 12

How did COc1ccc(/C=N/NC(=O)c2c(C)nc3ccc(Br)cn23)cc1OC do in these assays?
BaF3 parental: -1; Ba/F3 V617F tox: -2; IEC-6 cytotox: 4; bCat nuc transl: -1

How did O=S(=O)(c1ccc(F)cc1)c1snnc1-c1ccccc1 do in these assays?
BaF3 parental: 68*; Ba/F3 V617F tox: 61*; APP 5UTR inh: 93*; IEC-6 cytotox: 3; MT stabilizer: 6; bCat nuc transl: 1

What do the screens show for `COc1cc(C(=O)NC2CCCC2)c(Br)c(OC)c1OC`?
BaF3 parental: 1; Ba/F3 V617F tox: 5; APP 5UTR inh: 8; IEC-6 cytotox: 6; MT stabilizer: 5; bCat nuc transl: 3

Results for O=C(NCc1ccc(N2CCCC2=O)cc1)c1ccc(F)cc1 ?
BaF3 parental: 6; Ba/F3 V617F tox: 3; APP 5UTR inh: -7; IEC-6 cytotox: 4; MT stabilizer: 9.4*; bCat nuc transl: -2

Results for COc1ccc(N2CCc3c(C)nc(SC)nc32)cc1 ?
BaF3 parental: 8; Ba/F3 V617F tox: 1; APP 5UTR inh: 3; IEC-6 cytotox: -9; MT stabilizer: 17*; bCat nuc transl: -2

What do the screens show for `COc1cc(NS(=O)(=O)c2cc3[nH]c(=O)c(=O)[nH]c3cc2C)cc(OC)c1OC`?
IEC-6 cytotox: -4

What do the screens show for `COc1ccccc1N1CCN(C(=O)c2nn(-c3ccccc3OC)c(=O)c3ccccc23)CC1`?
BaF3 parental: 3; Ba/F3 V617F tox: 3; APP 5UTR inh: -3; IEC-6 cytotox: 8; MT stabilizer: 4; bCat nuc transl: -1

How did O=C(O)/C=C/S(=O)(=O)c1ccc2ccccc2c1 do in these assays?
BaF3 parental: 1; Ba/F3 V617F tox: -4; IEC-6 cytotox: -4; bCat nuc transl: 0

What do the screens show for `CN(C)c1ccc(/C=N/OC(=O)Nc2ccccc2Cl)cc1`?
BaF3 parental: 1; Ba/F3 V617F tox: 0; APP 5UTR inh: -5; IEC-6 cytotox: 0; MT stabilizer: 31*; bCat nuc transl: 0

Results for Cc1ccc(O)c(CNc2cccc3cccnc23)c1 ?
BaF3 parental: 8; Ba/F3 V617F tox: 3; APP 5UTR inh: 11; IEC-6 cytotox: 2; MT stabilizer: 3; bCat nuc transl: -1

Results for COc1ccc(C2=Nn3c(nnc3-c3ccccn3)SC2)cc1OC ?
BaF3 parental: 10; Ba/F3 V617F tox: 5; APP 5UTR inh: -8; IEC-6 cytotox: 1; MT stabilizer: 5; bCat nuc transl: 1

How did CC[C@@H](C)[C@H](CNC)NC[C@@H](Cc1cccc2ccccc12)NCCc1cccc(C(F)(F)F)c1 do in these assays?
IEC-6 cytotox: -6

How did O=C(Nc1ccc2c(c1)OCO2)c1ccc(NC2CC2)c([N+](=O)[O-])c1 do in these assays?
BaF3 parental: 1; Ba/F3 V617F tox: -2; APP 5UTR inh: -26; IEC-6 cytotox: 3; MT stabilizer: 28*; bCat nuc transl: 8

Results for O=C(CCNC(=O)C1CCN(S(=O)(=O)c2ccc(F)cc2)CC1)NCCc1ccc(Cl)cc1 ?
IEC-6 cytotox: 1

How did O=C(Nc1nc2ccc(F)cc2s1)c1ccccn1 do in these assays?
BaF3 parental: 13; Ba/F3 V617F tox: 6; APP 5UTR inh: -30; IEC-6 cytotox: 71*; MT stabilizer: 3; bCat nuc transl: 1

How did Oc1ccccc1/C=N/Nc1nn[nH]n1 do in these assays?
BaF3 parental: -2; Ba/F3 V617F tox: -2; IEC-6 cytotox: -3; bCat nuc transl: 1

Results for c1ccc2c(c1)OCC(CNc1ncnc3sccc13)O2 (centres undefined) ?
BaF3 parental: 62*; Ba/F3 V617F tox: 60*; APP 5UTR inh: 4; IEC-6 cytotox: 17; MT stabilizer: 3; bCat nuc transl: -1

What do the screens show for `N#CCSc1nnc(Nc2ccccc2)s1`?
BaF3 parental: 4; Ba/F3 V617F tox: -2; APP 5UTR inh: 11; IEC-6 cytotox: -4; MT stabilizer: 2; bCat nuc transl: 1

What do the screens show for `CSc1cc(-c2ccc(Cl)cc2)n(Cc2ccccc2)c(=O)c1C#N`?
BaF3 parental: 1; Ba/F3 V617F tox: -3; APP 5UTR inh: 9; IEC-6 cytotox: 2; MT stabilizer: 1

What do the screens show for `CCc1ccc(CC2S/C(=C(\C#N)C(C)=O)NC2=O)cc1` (centres undefined)?
BaF3 parental: 0; Ba/F3 V617F tox: -4; APP 5UTR inh: 6; IEC-6 cytotox: 70*; MT stabilizer: 2; bCat nuc transl: 0
